Laboratory results reported in ChEMBL document CHEMBL4334458, “Design, synthesis and antibacterial evaluation of novel 15-membered 11a-azahomoclarithromycin derivatives with the 1, 2, 3-triazole side chain” (Eur J Med Chem, 2019).
In brackets after ≈: the same amount, converted by molar mass.

Legend:
Type in all cases: functional
Streptococcus pyogenes [1] = test: Antibacterial activity against erythromycin-susceptible Streptococcus pyogenes 1 clinical isolate incubated for 24 hrs by broth dilution method
Method in brief: (§1)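 CLSI broth microdilution in cation-adjusted Mueller-Hinton broth. Twofold dilutions spanned 0.25–128 or 0.5–256 µg/mL, with CAM and AZM as controls. Log-phase bacteria were added and incubated 24 h at 37 °C. MIC was read by turbidity as the concentration of the last clear well.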

Staphylococcus aureus [2] = test: Antibacterial activity against penicillin-resistant Staphylococcus aureus ATCC 31007 incubated for 24 hrs by broth dilution method; conditions: ATCC 31007, 24 h
Escherichia coli = test: Antibacterial activity against penicillin-susceptible Escherichia coli ATCC 25922 incubated for 24 hrs by broth dilution method; conditions: ATCC 25922, 24 h; method in brief: as §1
Streptococcus pneumoniae [3] = test: Antibacterial activity against erythromycin-resistant Streptococcus pneumoniae B1 expressing the ermB incubated for 24 hrs by broth dilution method
Staphylococcus aureus [4] = test: Antibacterial activity against erythromycin-susceptible Staphylococcus aureus ATCC 25923 incubated for 24 hrs by broth dilution method; conditions: ATCC 25923, 24 h; method in brief: as §1
Bacillus subtilis = test: Antibacterial activity against penicillin-susceptible Bacillus subtilis ATCC 9372 incubated for 24 hrs by broth dilution method; conditions: ATCC 9372, 24 h; method in brief: as §1
Streptococcus pneumoniae [5] = test: Antibacterial activity against erythromycin-resistant Streptococcus pneumoniae AB11 expressing the ermB and mefA incubated for 24 hrs by broth dilution method
Staphylococcus aureus [6] = test: Antibacterial activity against methicillin-resistant Staphylococcus aureus ATCC 43300 incubated for 24 hrs by broth dilution method; conditions: ATCC 43300, 24 h
Pseudomonas aeruginosa = test: Antibacterial activity against penicillin-susceptible Pseudomonas aeruginosa ATCC 27853 incubated for 24 hrs by broth dilution method; conditions: ATCC 27853, 24 h; method in brief: as §1
Streptococcus pyogenes [7] = test: Antibacterial activity against erythromycin-resistant Streptococcus pyogenes 2 clinical isolate incubated for 24 hrs by broth dilution method

Row | SMILES | MIC (Streptococcus pyogenes [1]) [µg/mL] | MIC (Staphylococcus aureus [2]) [µg/mL] | MIC (Escherichia coli) [µg/mL] | MIC (Streptococcus pneumoniae [3]) [µg/mL] | MIC (Staphylococcus aureus [4]) [µg/mL] | MIC (Bacillus subtilis) [µg/mL] | MIC (Streptococcus pneumoniae [5]) [µg/mL] | MIC (Staphylococcus aureus [6]) [µg/mL] | MIC (Pseudomonas aeruginosa) [µg/mL] | MIC (Streptococcus pyogenes [7]) [µg/mL]
1 | CCc1ccc(-n2cc(COC[C@H]3CN(C)C[C@@H](C)[C@@H](O)[C@H](C)C[C@@](C)(OC)[C@H](O[C@@H]4O[C@H](C)C[C@H](N(C)C)[C@H]4O)[C@@H](C)[C@H](O[C@H]4C[C@@](C)(OC)[C@@H](O)[C@H](C)O4)[C@@H](C)C(=O)O3)nn2)cc1 | 0.5 (≈ 0.543 µM) | 128 (≈ 139 µM) | 64 (≈ 69.6 µM) | 128 (≈ 139 µM) | 0.5 (≈ 0.543 µM) | ≤ 0.25 | 32 (≈ 34.8 µM) | 128 (≈ 139 µM) | 16 (≈ 17.4 µM) | 64 (≈ 69.6 µM)
2 | CO[C@]1(C)C[C@@H](C)[C@H](O)[C@H](C)CN(C)[C@@H](Cn2cc(-c3ccc(Cl)cc3)nn2)COC(=O)[C@H](C)[C@@H](O[C@H]2C[C@@](C)(OC)[C@@H](O)[C@H](C)O2)[C@H](C)[C@H]1O[C@@H]1O[C@H](C)C[C@H](N(C)C)[C@H]1O | 16 (≈ 17.8 µM) | 128 (≈ 143 µM) | > 128 | 256 (≈ 286 µM) | 32 (≈ 35.7 µM) | 16 (≈ 17.8 µM) | 128 (≈ 143 µM) | 64 (≈ 71.4 µM) | > 128 | 64 (≈ 71.4 µM)
3 | CO[C@]1(C)C[C@@H](C)[C@H](O)[C@H](C)CN(C)[C@H](Cn2cc(-c3ccccn3)nn2)COC(=O)[C@H](C)[C@@H](O[C@H]2C[C@@](C)(OC)[C@@H](O)[C@H](C)O2)[C@H](C)[C@H]1O[C@@H]1O[C@H](C)C[C@H](N(C)C)[C@H]1O | 4 (≈ 4.63 µM) | 256 (≈ 297 µM) | 64 (≈ 74.2 µM) | 256 (≈ 297 µM) | 16 (≈ 18.5 µM) | 32 (≈ 37.1 µM) | 128 (≈ 148 µM) | 256 (≈ 297 µM) | 64 (≈ 74.2 µM) | 256 (≈ 297 µM)
4 | CO[C@]1(C)C[C@@H](C)[C@H](O)[C@H](C)CN(C)[C@H](Cn2cc(-c3ccc(Cl)cc3)nn2)COC(=O)[C@H](C)[C@@H](O[C@H]2C[C@@](C)(OC)[C@@H](O)[C@H](C)O2)[C@H](C)[C@H]1O[C@@H]1O[C@H](C)C[C@H](N(C)C)[C@H]1O | 8 (≈ 8.92 µM) | 64 (≈ 71.4 µM) | 128 (≈ 143 µM) | 64 (≈ 71.4 µM) | 8 (≈ 8.92 µM) | 8 (≈ 8.92 µM) | 64 (≈ 71.4 µM) | 64 (≈ 71.4 µM) | > 128 | 32 (≈ 35.7 µM)
5 | CO[C@]1(C)C[C@@H](C)[C@H](O)[C@H](C)CN(C)C[C@@H](Cn2cc(-c3ccc(Cl)cc3)nn2)OC(=O)[C@H](C)[C@@H](O[C@H]2C[C@@](C)(OC)[C@@H](O)[C@H](C)O2)[C@H](C)[C@H]1O[C@@H]1O[C@H](C)C[C@H](N(C)C)[C@H]1O | 2 (≈ 2.23 µM) | 64 (≈ 71.4 µM) | 128 (≈ 143 µM) | 64 (≈ 71.4 µM) | 8 (≈ 8.92 µM) | 16 (≈ 17.8 µM) | 64 (≈ 71.4 µM) | 64 (≈ 71.4 µM) | > 128 | 32 (≈ 35.7 µM)
6 | CO[C@]1(C)C[C@@H](C)[C@H](O)[C@H](C)CN(C)C[C@@H](COCc2cn(-c3ccc(SC)cc3)nn2)OC(=O)[C@H](C)[C@@H](O[C@H]2C[C@@](C)(OC)[C@@H](O)[C@H](C)O2)[C@H](C)[C@H]1O[C@@H]1O[C@H](C)C[C@H](N(C)C)[C@H]1O | 4 (≈ 4.26 µM) | 128 (≈ 136 µM) | 128 (≈ 136 µM) | 64 (≈ 68.2 µM) | 4 (≈ 4.26 µM) | 2 (≈ 2.13 µM) | 32 (≈ 34.1 µM) | 64 (≈ 68.2 µM) | 128 (≈ 136 µM) | 32 (≈ 34.1 µM)
7 | CO[C@]1(C)C[C@@H](C)[C@H](O)[C@H](C)CN(C)C[C@H](Cn2cc(-c3ccccn3)nn2)OC(=O)[C@H](C)[C@@H](O[C@H]2C[C@@](C)(OC)[C@@H](O)[C@H](C)O2)[C@H](C)[C@H]1O[C@@H]1O[C@H](C)C[C@H](N(C)C)[C@H]1O | 1 (≈ 1.16 µM) | > 256 | 128 (≈ 148 µM) | > 256 | 4 (≈ 4.63 µM) | 2 (≈ 2.32 µM) | 256 (≈ 297 µM) | > 256 | 64 (≈ 74.2 µM) | 128 (≈ 148 µM)
8 | COc1cccc(-n2cc(COC[C@@H]3CN(C)C[C@@H](C)[C@@H](O)[C@H](C)C[C@@](C)(OC)[C@H](O[C@@H]4O[C@H](C)C[C@H](N(C)C)[C@H]4O)[C@@H](C)[C@H](O[C@H]4C[C@@](C)(OC)[C@@H](O)[C@H](C)O4)[C@@H](C)C(=O)O3)nn2)c1 | 2 (≈ 2.17 µM) | 256 (≈ 278 µM) | 128 (≈ 139 µM) | 128 (≈ 139 µM) | 2 (≈ 2.17 µM) | 2 (≈ 2.17 µM) | 64 (≈ 69.4 µM) | 256 (≈ 278 µM) | 128 (≈ 139 µM) | 64 (≈ 69.4 µM)
9 | CO[C@]1(C)C[C@@H](C)[C@H](O)[C@H](C)CN(C)[C@@H](Cn2cc(-c3ccccn3)nn2)COC(=O)[C@H](C)[C@@H](O[C@H]2C[C@@](C)(OC)[C@@H](O)[C@H](C)O2)[C@H](C)[C@H]1O[C@@H]1O[C@H](C)C[C@H](N(C)C)[C@H]1O | 16 (≈ 18.5 µM) | > 256 | > 128 | > 256 | 64 (≈ 74.2 µM) | 32 (≈ 37.1 µM) | 256 (≈ 297 µM) | > 256 | > 128 | 256 (≈ 297 µM)
10 | CO[C@]1(C)C[C@@H](C)[C@H](O)[C@H](C)CN(C)[C@H](Cn2cc(-c3ccccc3)nn2)COC(=O)[C@H](C)[C@@H](O[C@H]2C[C@@](C)(OC)[C@@H](O)[C@H](C)O2)[C@H](C)[C@H]1O[C@@H]1O[C@H](C)C[C@H](N(C)C)[C@H]1O | 8 (≈ 9.28 µM) | 128 (≈ 148 µM) | 64 (≈ 74.2 µM) | 256 (≈ 297 µM) | 8 (≈ 9.28 µM) | 16 (≈ 18.6 µM) | 256 (≈ 297 µM) | 256 (≈ 297 µM) | 64 (≈ 74.2 µM) | 128 (≈ 148 µM)
11 | CCCc1ccc(-n2cc(COC[C@H]3CN(C)C[C@@H](C)[C@@H](O)[C@H](C)C[C@@](C)(OC)[C@H](O[C@@H]4O[C@H](C)C[C@H](N(C)C)[C@H]4O)[C@@H](C)[C@H](O[C@H]4C[C@@](C)(OC)[C@@H](O)[C@H](C)O4)[C@@H](C)C(=O)O3)nn2)cc1 | 1 (≈ 1.07 µM) | 128 (≈ 137 µM) | 64 (≈ 68.5 µM) | 64 (≈ 68.5 µM) | 0.5 (≈ 0.535 µM) | 0.5 (≈ 0.535 µM) | 32 (≈ 34.3 µM) | 128 (≈ 137 µM) | 16 (≈ 17.1 µM) | 64 (≈ 68.5 µM)
12 | CO[C@]1(C)C[C@@H](C)[C@H](O)[C@H](C)CN(C)C[C@H](COCc2cn(-c3ccc(C(C)C)cc3)nn2)OC(=O)[C@H](C)[C@@H](O[C@H]2C[C@@](C)(OC)[C@@H](O)[C@H](C)O2)[C@H](C)[C@H]1O[C@@H]1O[C@H](C)C[C@H](N(C)C)[C@H]1O | 1 (≈ 1.07 µM) | 128 (≈ 137 µM) | 64 (≈ 68.5 µM) | 64 (≈ 68.5 µM) | 1 (≈ 1.07 µM) | 0.5 (≈ 0.535 µM) | 32 (≈ 34.3 µM) | 64 (≈ 68.5 µM) | 16 (≈ 17.1 µM) | 32 (≈ 34.3 µM)
13 | CCCCc1ccc(-c2cn(C[C@@H]3COC(=O)[C@H](C)[C@@H](O[C@H]4C[C@@](C)(OC)[C@@H](O)[C@H](C)O4)[C@H](C)[C@@H](O[C@@H]4O[C@H](C)C[C@H](N(C)C)[C@H]4O)[C@](C)(OC)C[C@@H](C)[C@H](O)[C@H](C)CN3C)nn2)cc1 | 16 (≈ 17.4 µM) | 64 (≈ 69.7 µM) | 128 (≈ 139 µM) | 64 (≈ 69.7 µM) | 128 (≈ 139 µM) | 32 (≈ 34.8 µM) | 64 (≈ 69.7 µM) | 128 (≈ 139 µM) | > 128 | 16 (≈ 17.4 µM)
14 | CO[C@]1(C)C[C@@H](C)[C@H](O)[C@H](C)CN(C)C[C@H](COCc2cn(-c3cccc(C(F)(F)F)c3)nn2)OC(=O)[C@H](C)[C@@H](O[C@H]2C[C@@](C)(OC)[C@@H](O)[C@H](C)O2)[C@H](C)[C@H]1O[C@@H]1O[C@H](C)C[C@H](N(C)C)[C@H]1O | 2 (≈ 2.08 µM) | 256 (≈ 267 µM) | 64 (≈ 66.7 µM) | 128 (≈ 133 µM) | 1 (≈ 1.04 µM) | 1 (≈ 1.04 µM) | 64 (≈ 66.7 µM) | 256 (≈ 267 µM) | 16 (≈ 16.7 µM) | 64 (≈ 66.7 µM)
